Experimental data taken from ChEMBL document CHEMBL5214983, “New Dual P-Glycoprotein (P-gp) and Human Carbonic Anhydrase XII (hCA XII) Inhibitors as Multidrug Resistance (MDR) Reversers in Cancer Cells” (J Med Chem, 2022).

What was measured:
[1] = Stability in PBS measured by LC-MS/MS analysis; type: physicochemical; details: buffer
How it was run: (§1)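 Analyte at 1 μM in PBS or in pooled human plasma, incubated at 37 °C for 0, 30, 60 and 120 min, in triplicate. Internal standard verapamil added, mixture centrifuged, supernatant dried and redissolved. Analyte quantified by LC-MS/MS. Half-life taken from the slope of ln(concentration) versus time. Ketoprofen ethyl ester served as plasma activity reference.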

[2] = Stability in human plasma assessed as half-life measured by LC-MS/MS analysis; type: ADME, cell-free; how it was run: as §1
[3] = molecular target: T1, ATP-dependent translocase ABCB1 (Homo sapiens, UniProt P08183); experiment: Inhibition of P-gp in doxorubicin-resistant human HT-29 cells overexpressing P-gp assessed as increase in doxorubicin retention 1 uM in presence of 5 uM doxorubicin measured after 24 hrs by spectrophotometric method; type: cell-based; details: ht-29, 24 h
T1 sequence (P08183 whole entry): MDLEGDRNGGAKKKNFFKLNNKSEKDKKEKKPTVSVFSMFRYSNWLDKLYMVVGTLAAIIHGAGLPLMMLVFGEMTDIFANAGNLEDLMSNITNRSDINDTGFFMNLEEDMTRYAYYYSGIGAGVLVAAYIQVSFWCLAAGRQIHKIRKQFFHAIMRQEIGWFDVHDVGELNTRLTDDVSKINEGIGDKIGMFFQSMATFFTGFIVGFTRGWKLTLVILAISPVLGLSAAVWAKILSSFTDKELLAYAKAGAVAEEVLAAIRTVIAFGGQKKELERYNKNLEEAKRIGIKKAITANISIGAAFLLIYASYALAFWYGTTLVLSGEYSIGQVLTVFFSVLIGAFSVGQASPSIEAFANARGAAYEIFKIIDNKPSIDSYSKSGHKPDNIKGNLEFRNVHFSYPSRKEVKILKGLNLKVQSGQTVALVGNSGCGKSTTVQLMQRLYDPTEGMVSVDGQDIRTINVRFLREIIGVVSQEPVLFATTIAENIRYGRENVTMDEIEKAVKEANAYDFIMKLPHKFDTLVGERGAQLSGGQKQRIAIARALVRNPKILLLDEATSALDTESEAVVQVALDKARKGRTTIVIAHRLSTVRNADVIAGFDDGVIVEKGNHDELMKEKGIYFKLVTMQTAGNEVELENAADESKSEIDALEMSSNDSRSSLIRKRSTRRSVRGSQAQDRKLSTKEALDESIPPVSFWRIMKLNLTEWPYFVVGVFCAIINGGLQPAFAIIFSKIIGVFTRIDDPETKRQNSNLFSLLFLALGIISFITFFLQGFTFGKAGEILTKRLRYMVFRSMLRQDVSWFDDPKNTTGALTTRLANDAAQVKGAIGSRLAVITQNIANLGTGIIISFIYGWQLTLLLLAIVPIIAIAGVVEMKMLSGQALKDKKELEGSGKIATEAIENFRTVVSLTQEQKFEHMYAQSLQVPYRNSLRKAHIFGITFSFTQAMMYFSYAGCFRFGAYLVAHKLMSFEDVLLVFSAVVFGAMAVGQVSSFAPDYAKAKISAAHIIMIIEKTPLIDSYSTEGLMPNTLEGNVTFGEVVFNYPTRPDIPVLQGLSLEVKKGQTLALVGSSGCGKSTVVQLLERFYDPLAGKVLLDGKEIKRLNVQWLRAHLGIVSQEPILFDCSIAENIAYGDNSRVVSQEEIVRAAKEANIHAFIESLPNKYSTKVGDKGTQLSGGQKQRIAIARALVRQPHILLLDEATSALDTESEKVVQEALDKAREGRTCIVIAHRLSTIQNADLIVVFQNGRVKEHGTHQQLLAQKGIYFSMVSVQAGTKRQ
How it was run: (§2)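 Resistant cells (wild-type, P-gp KO or hCA XII KO; KO lines selected with 1 μg/mL puromycin) exposed to 5 μM doxorubicin alone or with test compound at 1 or 3 μM. Cells washed, trypsinized and extracted in ethanol/0.3 N HCl. Doxorubicin fluorescence read at ex 475/em 553 nm and converted to nmol/mg cell protein with a calibration curve. Mean ± SD, n = 3.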

[4] = molecular target: T1, ATP-dependent translocase ABCB1; experiment: Inhibition of P-gp in doxorubicin-resistant human A549 cells overexpressing P-gp assessed as increase in doxorubicin retention 1 uM in presence of 5 uM doxorubicin measured after 24 hrs by spectrophotometric method; type: cell-based; details: a549, 24 h; how it was run: as §2
[5] = molecular target: T1, ATP-dependent translocase ABCB1; experiment: Inhibition of P-gp in doxorubicin-resistant human HT-29 cells overexpressing P-gp assessed as increase in doxorubicin retention 3 uM in presence of 5 uM doxorubicin measured after 24 hrs by spectrophotometric method; type: cell-based; details: ht-29, 24 h; how it was run: as §2
[6] = molecular target: T1, ATP-dependent translocase ABCB1; experiment: Inhibition of P-gp in doxorubicin-resistant human A549 cells overexpressing P-gp assessed as increase in doxorubicin retention 3 uM in presence of 5 uM doxorubicin measured after 24 hrs by spectrophotometric method; type: cell-based; details: a549, 24 h; how it was run: as §2
[7] = molecular target: T1, ATP-dependent translocase ABCB1; experiment: Inhibition of P-gp in human HT-29 cells overexpressing P-gp assessed as Vmax at 1 uM in presence of 0 to 100 uM doxorubicin […]; type: cell-based; details: ht-29, 1 µM
How it was run: (§3)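 Cells incubated 20 min with 0–100 μM doxorubicin, alone or with compound at 1 or 3 μM. A parallel set was left a further 10 min at 37 °C, then intracellular drug measured. Doxorubicin extruded (nmol/min/mg protein) plotted against initial concentration and fitted to Michaelis–Menten to give Vmax and Km. Mean ± SD.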

[8] = molecular target: T1, ATP-dependent translocase ABCB1; experiment: Inhibition of P-gp in human HT-29 cells overexpressing P-gp assessed as Vmax at 3 uM in presence of 0 to 100 uM doxorubicin […]; type: cell-based; details: ht-29, 3 µM; how it was run: as §3
[9] = molecular target: T1, ATP-dependent translocase ABCB1; experiment: Inhibition of P-gp in doxorubicin-resistant human HT-29 cells overexpressing P-gp assessed as Vmax at 1 uM in presence of 0 to 100 uM doxorubicin […]; type: cell-based; details: ht-29, 1 µM; how it was run: as §3
[10] = molecular target: T1, ATP-dependent translocase ABCB1; experiment: Inhibition of P-gp in doxorubicin-resistant human HT-29 cells overexpressing P-gp assessed as Vmax at 3 uM in presence of 0 to 100 uM doxorubicin […]; type: cell-based; details: ht-29, 3 µM; how it was run: as §3
[11] = molecular target: T1, ATP-dependent translocase ABCB1; experiment: Inhibition of P-gp in doxorubicin-resistant carbonic anhydrase knockout human HT-29 cells overexpressing P-gp assessed as Vmax at 1 uM in presence of 0 to 100 uM doxorubicin […]; type: cell-based; details: ht-29, 1 µM; how it was run: as §3
[12] = molecular target: T1, ATP-dependent translocase ABCB1; experiment: Inhibition of P-gp in doxorubicin-resistant carbonic anhydrase knockout human HT-29 cells overexpressing P-gp assessed as Vmax at 3 uM in presence of 0 to 100 uM doxorubicin […]; type: cell-based; details: ht-29, 3 µM; how it was run: as §3
[13] = molecular target: T1, ATP-dependent translocase ABCB1; experiment: Inhibition of P-gp in human A549 cells overexpressing P-gp assessed as Vmax at 1 uM in presence of 0 to 100 uM doxorubicin […]; type: cell-based; details: a549, 1 µM; how it was run: as §3
[14] = molecular target: T1, ATP-dependent translocase ABCB1; experiment: Inhibition of P-gp in human A549 cells overexpressing P-gp assessed as Vmax at 3 uM in presence of 0 to 100 uM doxorubicin […]; type: cell-based; details: a549, 3 µM; how it was run: as §3
[15] = molecular target: T1, ATP-dependent translocase ABCB1; experiment: Inhibition of P-gp in doxorubicin-resistant human A549 cells overexpressing P-gp assessed as Vmax at 1 uM in presence of 0 to 100 uM doxorubicin […]; type: cell-based; details: a549, 1 µM; how it was run: as §3
[16] = molecular target: T1, ATP-dependent translocase ABCB1; experiment: Inhibition of P-gp in doxorubicin-resistant human A549 cells overexpressing P-gp assessed as Vmax at 3 uM in presence of 0 to 100 uM doxorubicin […]; type: cell-based; details: a549, 3 µM; how it was run: as §3
[17] = molecular target: T1, ATP-dependent translocase ABCB1; experiment: Inhibition of P-gp in doxorubicin-resistant carbonic anhydrase knockout human A549 cells overexpressing P-gp assessed as Vmax at 1 uM in presence of 0 to 100 uM doxorubicin […]; type: cell-based; details: a549, 1 µM; how it was run: as §3
[18] = molecular target: T1, ATP-dependent translocase ABCB1; experiment: Inhibition of P-gp in doxorubicin-resistant carbonic anhydrase knockout human A549 cells overexpressing P-gp assessed as Vmax at 3 uM in presence of 0 to 100 uM doxorubicin […]; type: cell-based; details: a549, 3 µM; how it was run: as §3

Row | Compound | Stability [1] | Stability [2] | also measured
1 | COc1cc(C(=O)OCCCN(CCCCCCCOC(=O)c2c3ccccc3cc3ccccc23)CCCOc2ccc3ccc(=O)oc3c2)cc(OC)c1OC | Stable | Stable | 
2 | O=C(OCCCCCCCN(CCCOC(=O)c1c2ccccc2cc2ccccc12)CCCOc1ccc2ccc(=O)oc2c1)c1c2ccccc2cc2ccccc12 | Stable | Stable | 
3 | COc1cc(/C=C/C(=O)OCCCN(CCCCCOC(=O)c2c3ccccc3cc3ccccc23)CCCOc2ccc3ccc(=O)oc3c2)cc(OC)c1OC | Stable | Stable | 
4 | O=C(OCCCCCCN(CCCOC(=O)c1c2ccccc2cc2ccccc12)CCCOc1ccc2ccc(=O)oc2c1)c1c2ccccc2cc2ccccc12 | Stable | Stable | 
5 | COc1cc(/C=C/C(=O)OCCCN(CCCCCCOC(=O)c2c3ccccc3cc3ccccc23)CCCOc2ccc3ccc(=O)oc3c2)cc(OC)c1OC | Stable | Stable | 
6 | COc1cc(C(=O)OCCCCCCN(CCCOC(=O)c2c3ccccc3cc3ccccc23)CCCOc2ccc3ccc(=O)oc3c2)cc(OC)c1OC | Stable | Stable | 
7 | COc1cc(C(=O)OCCCCCN(CCCOC(=O)c2c3ccccc3cc3ccccc23)CCCOc2ccc3ccc(=O)oc3c2)cc(OC)c1OC | Stable | Stable | 
8 | COc1cc(C(=O)OCCCN(CCCCCOC(=O)c2c3ccccc3cc3ccccc23)CCCOc2ccc3ccc(=O)oc3c2)cc(OC)c1OC | Stable | Stable | 
9 | COc1cc(C(=O)OCCCCCCCN(CCCOC(=O)c2cc(OC)c(OC)c(OC)c2)CCCOc2ccc3ccc(=O)oc3c2)cc(OC)c1OC | Stable | Stable | 
10 | COc1cc(C(=O)OCCCCCCN(CCCOC(=O)c2cc(OC)c(OC)c(OC)c2)CCCOc2ccc3ccc(=O)oc3c2)cc(OC)c1OC | Stable | Stable | inhibition (INH) [3]: Active; inhibition (INH) [4]: Active; inhibition (INH) [5]: Active; inhibition (INH) [6]: Active; Vmax [7]: 3.21 µmol/min; Vmax [8]: 3.28 µmol/min; Vmax [9]: 4.73 µmol/min; Vmax [10]: 3.8 µmol/min; Vmax [11]: 4.27 µmol/min; Vmax [12]: 3.45 µmol/min; Vmax [13]: 2.43 µmol/min; Vmax [14]: 2.41 µmol/min; Vmax [15]: 5.27 µmol/min; Vmax [16]: 4.14 µmol/min; Vmax [17]: 3.6 µmol/min; Vmax [18]: 2.92 µmol/min
11 | COc1cc(/C=C/C(=O)OCCCCCCCN(CCCOC(=O)c2c3ccccc3cc3ccccc23)CCCOc2ccc3ccc(=O)oc3c2)cc(OC)c1OC | Stable | Stable | 
12 | COc1cc(C(=O)OCCCN(CCCCCCOC(=O)c2c3ccccc3cc3ccccc23)CCCOc2ccc3ccc(=O)oc3c2)cc(OC)c1OC | Stable | Stable | 
13 | COc1cc(/C=C/C(=O)OCCCCCN(CCCOC(=O)c2c3ccccc3cc3ccccc23)CCCOc2ccc3ccc(=O)oc3c2)cc(OC)c1OC | Stable | Stable | 
14 | COc1cc(/C=C/C(=O)OCCCCCCCN(CCCOC(=O)/C=C/c2cc(OC)c(OC)c(OC)c2)CCCOc2ccc3ccc(=O)oc3c2)cc(OC)c1OC | Stable | Stable | 
15 | O=C(OCCCCCN(CCCOC(=O)c1c2ccccc2cc2ccccc12)CCCOc1ccc2ccc(=O)oc2c1)c1c2ccccc2cc2ccccc12 | Stable | Stable | 
16 | COc1cc(C(=O)OCCCCCCCN(CCCOC(=O)c2c3ccccc3cc3ccccc23)CCCOc2ccc3ccc(=O)oc3c2)cc(OC)c1OC | Stable | Stable | 
17 | COc1cc(/C=C/C(=O)OCCCCCCN(CCCOC(=O)c2c3ccccc3cc3ccccc23)CCCOc2ccc3ccc(=O)oc3c2)cc(OC)c1OC | Stable | Stable | 
18 | COc1cc(/C=C/C(=O)OCCCN(CCCCCCCOC(=O)c2c3ccccc3cc3ccccc23)CCCOc2ccc3ccc(=O)oc3c2)cc(OC)c1OC | Stable | Stable | 

Further lines, with some results ahead:

Row | Stability [1] | Stability [2] | Compound | also measured
19 | Stable | Stable | COc1cc(/C=C/C(=O)OCCCN(CCCCCOC(=O)c2cc(OC)c(OC)c(OC)c2)CCCOc2ccc3ccc(=O)oc3c2)cc(OC)c1OC | 
20 | Stable | Stable | COc1cc(/C=C/C(=O)OCCCCCCN(CCCOC(=O)/C=C/c2cc(OC)c(OC)c(OC)c2)CCCOc2ccc3ccc(=O)oc3c2)cc(OC)c1OC | 
21 | Stable | Stable | COc1cc(/C=C/C(=O)OCCCN(CCCCCCOC(=O)c2cc(OC)c(OC)c(OC)c2)CCCOc2ccc3ccc(=O)oc3c2)cc(OC)c1OC | 
22 | Stable | Stable | COc1cc(C(=O)OCCCCCN(CCCOC(=O)c2cc(OC)c(OC)c(OC)c2)CCCOc2ccc3ccc(=O)oc3c2)cc(OC)c1OC | inhibition (INH) [3]: Active; inhibition (INH) [4]: Active; inhibition (INH) [5]: Active; inhibition (INH) [6]: Active; Vmax [7]: 3.29 µmol/min; Vmax [8]: 3.12 µmol/min; Vmax [9]: 5.3 µmol/min; Vmax [10]: 3.21 µmol/min; Vmax [11]: 4.3 µmol/min; Vmax [12]: 3.22 µmol/min; Vmax [13]: 2.36 µmol/min; Vmax [14]: 2.35 µmol/min; Vmax [15]: 5.1 µmol/min; Vmax [16]: 3.98 µmol/min; Vmax [17]: 3.75 µmol/min; Vmax [18]: 2.74 µmol/min
23 | Stable | Stable | COc1cc(/C=C/C(=O)OCCCCCCN(CCCOC(=O)c2cc(OC)c(OC)c(OC)c2)CCCOc2ccc3ccc(=O)oc3c2)cc(OC)c1OC | 
24 | Stable | Stable | COc1cc(/C=C/C(=O)OCCCCCN(CCCOC(=O)c2cc(OC)c(OC)c(OC)c2)CCCOc2ccc3ccc(=O)oc3c2)cc(OC)c1OC | 
25 | Stable | Stable | COc1cc(/C=C/C(=O)OCCCCCN(CCCOC(=O)/C=C/c2cc(OC)c(OC)c(OC)c2)CCCOc2ccc3ccc(=O)oc3c2)cc(OC)c1OC | 
26 | Stable | Stable | COc1cc(/C=C/C(=O)OCCCN(CCCCCCCOC(=O)c2cc(OC)c(OC)c(OC)c2)CCCOc2ccc3ccc(=O)oc3c2)cc(OC)c1OC | 
27 | Stable | Stable | COc1cc(/C=C/C(=O)OCCCCCCCN(CCCOC(=O)c2cc(OC)c(OC)c(OC)c2)CCCOc2ccc3ccc(=O)oc3c2)cc(OC)c1OC | 
